EBI2 block = EBI2 receptor antagonists, beta-arrestin recruitment, primary screen, cell-based, luminescence, 7a,25-OHC stimulation, uHTS; inhibition, % at 5 µM; hit rate 0.81% among 360,000; 7a,25-OHC stimulated; G-protein coupled receptor 183 (Homo sapiens), P32249; in the data active = inhibition above about 38%;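 note: enzyme fragment complementation signal reports receptor beta-arrestin coupling in cells; 0% = agonist plus DMSO wells and 100% = wells without agonist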
Target sequence (P32249 whole entry, looked up, the tested form may be a part): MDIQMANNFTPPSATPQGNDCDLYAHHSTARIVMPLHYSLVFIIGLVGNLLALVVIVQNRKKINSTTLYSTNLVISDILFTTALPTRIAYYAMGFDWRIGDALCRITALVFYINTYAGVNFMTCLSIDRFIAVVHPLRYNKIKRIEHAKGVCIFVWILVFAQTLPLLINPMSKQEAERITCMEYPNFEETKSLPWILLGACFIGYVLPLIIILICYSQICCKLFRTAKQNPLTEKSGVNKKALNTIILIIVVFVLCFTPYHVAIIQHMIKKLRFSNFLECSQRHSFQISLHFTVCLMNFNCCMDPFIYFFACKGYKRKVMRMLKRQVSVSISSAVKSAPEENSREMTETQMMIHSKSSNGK
APJ antag = antagonists of human apelin receptor APJ, primary screen, CHO-K1 cells, beta-arrestin complementation, luminescence. P35414. inhibition, % at 20 µM. hit rate 0.32% among 330,000;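 active = inhibition above about 40% at 20 µM, limit read from the data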;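 note: cells challenged with 10 nM apelin-13 agonist together with compound; plate controls were apelin-13 plus DMSO wells for no effect and DMSO wells lacking apelin-13 for full effect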
CXCR6 block = CXCR6 receptor inhibitors, primary screen, cell-based, beta-arrestin, luminescence, CHO-K1 PathHunter, 1536-well; inhibition, % at 20 µM; hit rate 0.36% among 360,000; AID 602244, 2012; C-X-C chemokine receptor type 6 (Homo sapiens), O00574; in the data active = inhibition above about 34%, passing the limit was not always enough;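 note: antagonist mode with CXCL16 agonist at 10 nM final; 0% = 10 nM CXCL16 with DMSO and 100% = unstimulated wells without agonist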
Target sequence (O00574 whole entry, looked up): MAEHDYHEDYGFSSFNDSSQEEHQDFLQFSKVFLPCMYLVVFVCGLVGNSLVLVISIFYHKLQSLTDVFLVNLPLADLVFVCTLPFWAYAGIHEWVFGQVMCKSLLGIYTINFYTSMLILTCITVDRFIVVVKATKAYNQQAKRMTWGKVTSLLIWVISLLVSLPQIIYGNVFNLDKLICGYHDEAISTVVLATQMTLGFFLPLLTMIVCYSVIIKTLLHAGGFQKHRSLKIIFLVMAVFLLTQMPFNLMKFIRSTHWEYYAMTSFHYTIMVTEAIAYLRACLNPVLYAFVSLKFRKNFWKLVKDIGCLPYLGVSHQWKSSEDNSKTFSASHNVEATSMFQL
CCR6 antagonist = CCR6 receptor antagonists, primary screen, cell-based, CHO-K1, luminescence, beta-arrestin, uHTS. C-C chemokine receptor type 6 (Homo sapiens), P51684. CHO-K1 CCR6 PathHunter beta-arrestin, CCL20-stimulated. inhibition, % at 20 µM. hit rate 0.49% among 340,000. AID 493098, 2011;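 active = compounds whose inhibition of the agonist-driven luminescence signal at 20 µM reaches about 50%, limit read from the data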;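 note: cells stimulated with CCL20 at 14 nM final; plate controls were DMSO with CCL20 for no effect and DMSO without agonist for full effect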
APJ agonist = agonists of human apelin receptor APJ, primary screen, CHO-K1 cells, PathHunter beta-arrestin, luminescence | P35414 | 0% DMSO wells, 100% apelin | hit rate 0.11% among 330,000 | activation, % at 20 µM;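 active = activation more than six SD over the plate average, tested at 20 µM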;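 note: 0% = DMSO alone and 100% = apelin-13 at 10 nM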
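Assay system – PathHunter CHO-K1 APJ (AGTRL-1) beta-arrestin reporter cells · Compound – one dose, 20 µM compound, 1% DMSO · Timing – compound 90 min 25 °C, reagent 1 h · Measured by – luminescence from split beta-galactosidase complementation, Galacton Star/Emerald II substrate · Measure – beta-arrestin recruitment to APJ as agonist activity, luminescent signal · Benchmarks – DMSO vs Apelin-13 10 nM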
EBI2 antag conf = EBI2 antagonist hit retest, beta-arrestin, confirmation, cell-based, single concentration, luminescence, 7a,25-OHC stimulation; shares compounds with EBI2 block; 7a,25-OHC antagonism; inhibition, % at 5 µM; hit rate 29% among 2,400;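 active = inhibition of at least 50%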
EBI2 ag = EBI2 agonist activity of antagonist hits, confirmation, counter-screen for EBI2 antagonist project, cell-based, single concentration, agonist mode, luminescence. AID 652000, 2013. 2,400 tested, under 10 active. activation, % at 5 µM. shares compounds with EBI2 block. EBI2-expressing cells, 60 min; 0% vehicle, 100% 7α,25-dihydroxycholesterol control;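 active = activation of at least 50%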
bGal cs = E. coli beta-galactosidase enzyme inhibition, confirmation, counter-screen for EBI2 antagonist project, biochemical, luminescence, single concentration | shares compounds with EBI2 block | purified beta-galactosidase, luminescent Galacton Star, 15 min | inhibition, % at 5 µM | hit rate 1% among 2,400;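 active = replicate-average signal at least 3 plate SD below neutral wells, shown as high inhibition, flagging enzyme-inhibiting false positives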;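 note: 0% = DMSO wells with enzyme and 100% = wells lacking enzyme; higher means stronger loss of beta-gal luminescence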
Numbers without * were called inactive; x = no result shown. In the library only some 1.5% were active in any assay of this set; here they are far more common.

SMILES	EBI2 block	APJ antag	CXCR6 block	CCR6 antagonist	APJ agonist	EBI2 antag conf	EBI2 ag	bGal cs
C=C(C)COc1ccc(-c2nc(N)nc(C)c2-c2ccc(OC)cc2)c(O)c1	44.3*	2.2	7.0	2.0	-2.6	21.5	-1.0	-14.3
COc1ccc(-c2csc(NC(C)=O)n2)cc1OC	4.9	-7.1	-0.1	0.0	3.3	x	x	x
O=C(Nc1ccc(C(=O)Nc2ccccc2Cl)cc1)c1cccnc1	-3.1	3.1	0.3	2.4	1.3	x	x	x
COc1ccc2oc(C(=O)N3CCN(C(c4ccccc4)c4ccccc4)CC3)c(C)c2c1	91.5*	10.1	5.3	19.8	-0.6	68.5*	2.8	8.3
O=C(CCNC(=O)N1CC(=O)Nc2ccccc21)NCc1ccc(Cl)cc1	-3.3	x	4.0	x	x	x	x	x
COc1ccc([C@H]2CC(=O)C=C(c3ccc(OC)c(OC)c3)C2)cc1	46.0*	4.2	-5.1	14.4	-3.0	43.4	1.4	4.2
COc1ccc2oc(C(=O)N3CCN(C/C=C/c4ccccc4)CC3)c(C)c2c1	46.1*	2.7	4.7	5.7	2.7	29.7	0.1	-10.6
CC(C)(C)OC(=O)N1CCN(C(=O)c2[nH]cnc2C(=O)Nc2nccs2)CC1	-1.0	-0.5	-7.3	9.8	0.5	x	x	x
COc1ccc(NCc2ccc(OC)c(Cn3ccnc3)c2)c(OC)c1	-0.4	3.1	-0.6	12.4	-0.2	x	x	x
Oc1cccc2c(NC(=S)Nc3ccc(OC(F)F)cc3)cccc12	44.5*	-30.7	-16.3	5.9	5.2	24.4	-1.5	-7.8
Cc1cc(C)cc(NC(=S)NCc2cccn2C)c1	-1.6	7.2	1.9	1.9	-3.3	x	x	x
COc1ccc(-c2cc3nc(C)c(CCC(=O)NCc4ccc(F)cc4)c(C)n3n2)c(OC)c1	52.7*	10.4	-11.4	-1.3	1.4	40.5	2.3	-7.3
COc1ccc2cc(C(=O)N3CCN(c4cccc(C)c4C)CC3)[nH]c2c1	84.5*	5.7	6.3	9.0	-0.6	56.7*	-1.1	-14.9
CC(C)Oc1ccccc1C1CC(=O)Nc2c1c(=O)n(C)c(=O)n2C (stereo not drawn)	x	-8.4	x	x	-2.1	x	x	x
CCC(C(=O)NC(C)(C)C)n1c(-c2ccc3c(c2)OCO3)nc2ccccc21 (stereo not drawn)	-3.1	x	x	x	x	x	x	x
NC(=O)[C@@H]1CC2(CC(c3cccc(NC(=O)COc4ccc(Cl)cc4)c3)=NO2)CN1C(=O)COc1ccc(Cl)cc1 (stereo partly drawn)	52.8*	-4.7	8.2	1.4	15.6	24.4	-1.2	-17.8
O=C(c1cc2cc(Cl)ccc2[nH]1)N1CCCCC1	27.3	16.6	-5.3	13.2	-1.8	x	x	x
COc1ccc(C(=O)Nc2ccc(O)c3c(=O)cc(-c4cccc(Cl)c4)oc23)cc1	44.0*	23.7	6.3	23.3	-6.1	20.9	0.2	6.1
CC(C)c1ccc(NC(=S)Nc2ccc(OC(F)(F)F)cc2)cc1	55.3*	-9.3	1.1	12.6	-2.0	51.0*	2.5	3.1
O=C(O)C[C@H]1c2ccccc2S(=O)(=O)N1C1CCCC1	-5.6	7.4	-1.9	4.9	-0.1	x	x	x
N#Cc1cc2c(nc1SCC(=O)Nc1sc3c(c1C#N)CCC3)CCCCCC2	46.9*	6.4	6.9	1.9	-5.4	18.8	0.6	6.1
COc1cc(SC)ccc1C(=O)OCC(=O)N1CCN(C(C)=O)CC1	1.8	6.1	0.2	-2.0	7.8	x	x	x
CC(C)C[C@@H]1Cc2[nH][nH]c(=O)c2[C@H](C)O1	1.1	x	-2.3	x	x	x	x	x
COc1ccc([C@H]2CC(=O)C=C(c3ccc4c(c3)sc3ccccc34)C2)cc1	54.6*	7.0	0.5	20.5	-0.8	18.8	1.3	8.5
Clc1ccc(/C=C/c2nc3ccccc3[nH]2)c(Cl)c1	15.1	-26.6	-17.6	-6.7	4.0	x	x	x
SMILES	EBI2 block	APJ antag	CXCR6 block	CCR6 antagonist	APJ agonist	EBI2 antag conf	EBI2 ag	bGal cs
O=c1[nH]c(=O)n2c(c1-c1ccccc1)OC(CBr)C2 (stereo not drawn)	9.2	x	9.3	x	x	x	x	x
CSc1cccc(NC(=O)/C=C/c2ccc(Cl)cc2)c1	59.0*	-23.9	-7.6	17.0	-3.3	68.1*	1.9	-1.7
COC(=O)C1CCN(C(=O)/C=C/c2ccccc2)CC1	65.6*	12.5	-2.3	-11.0	-1.9	50.1*	0.2	7.0
CCOc1cc(CNc2ccc(CNc3ncn[nH]3)cc2)ccc1OCc1ccccc1	6.1	1.0	-12.1	2.4	1.1	x	x	x
Cc1ccc(S(=O)(=O)N2[C@H](c3cccc(Cl)c3)CC(=O)[C@@H]3CN(S(=O)(=O)c4ccccc4C)[C@H](c4ccc(Cl)cc4)C[C@@H]32)cc1	-12.3	x	-6.7	x	x	x	x	x
Cc1cc(C)n2c(=O)c3ccc(Cl)cc3nc2c1C#N	5.5	-0.5	-4.6	11.9	1.3	x	x	x
COC(=O)C[C@H]1CC[C@@H](NC(=O)C2CC2)[C@@H](CO)O1	-6.6	x	x	x	x	x	x	x
COc1ccccc1C1CCN(C(=O)c2ccc(Cl)cc2)CC1	87.6*	5.9	7.4	16.4	-0.3	69.5*	1.8	5.3
Cc1cc(NC(=O)NC(C(F)(F)F)C(F)(F)F)no1	-0.2	-5.9	0.4	10.9	-3.2	x	x	x
O=C(c1cc2ccccc2o1)N1CCN(S(=O)(=O)c2ccc(F)c(F)c2F)CC1	88.8*	-8.9	8.4	1.2	-3.3	71.2*	1.3	2.8
CC1=NN(C(N)=S)C(=O)C1N=Nc1ccc(O)cc1 (stereo not drawn)	-3.4	12.6	5.7	27.2	-5.0	x	x	x
NS(=O)(=O)c1ccc(N/N=C/c2ccc(O)cc2O)c([N+](=O)[O-])c1	42.7*	-1.7	24.0	45.6	0.7	17.7	-1.6	2.1
COc1ccccc1N1CCN(S(=O)(=O)CCNC(=O)/C=C/c2ccc3c(c2)OCO3)CC1	78.3*	x	1.9	x	x	59.3*	0.5	8.0

Bioassay records deposited in PubChem by Sanford-Burnham Center for Chemical Genomics.
